We go through 18 compounds from ChEMBL document CHEMBL3421632, “Rational design of triazololipopeptides analogs of kisspeptin inducing a long-lasting increase of gonadotropins” (J Med Chem, 2015).

Calls of active or inactive are those of the source. The calls are words filed in the database; no cut-off is given here. *1 amine or outer side, *2 acyl side, *3 side chain or, on linkers, in order; H or OH if unused. Where a SMILES comes first, the peptide text is derived from it. Side-chain parts run from the residue outwards. [ ]: non-standard residue; d: D form. The star is where a group is joined. Glyψ(1,4-Tz)Leu = CC(C)C[C@@H](C(=O)[*:2])n1cc(CN[*:1])nn1; X1 = O=C(Cn1cc([C@H](Cc2ccccc2)N[*:1])nn1)[*:2]; γGlu = O=C(O)[C@H](CCC(=O)[*:2])N[*:1]; Palmitoyl = CCCCCCCCCCCCCCCC(=O)*; azaGly = NNC(=O)O

The target of series [1] is T1, KiSS-1 receptor (Homo sapiens, UniProt Q969F8). In words: Agonist activity at human wild-type KISS1R expressed in HEK293 cells assessed as induction of intracellular Ca2+ mobilization after 30 mins by Fluo4 NW Ca2+ assay. Type of series: functional, cell-based. An outline of the steps: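 HEK293 stably expressing HA-tagged wild-type human KISS1R, plated 40 000 cells/well 48 h prior. Loaded with Fluo4 NW dye 30 min at 37 °C plus 30 min at rt. Basal read 5× at 7 s intervals, compound added (final 1 pM–1 μM), Ca2+ followed 7 min. Mean basal subtracted, AUC plotted against concentration, sigmoid fit gives EC50. Nontransfected HEK293 served as control.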
T1 sequence (Q969F8 whole entry): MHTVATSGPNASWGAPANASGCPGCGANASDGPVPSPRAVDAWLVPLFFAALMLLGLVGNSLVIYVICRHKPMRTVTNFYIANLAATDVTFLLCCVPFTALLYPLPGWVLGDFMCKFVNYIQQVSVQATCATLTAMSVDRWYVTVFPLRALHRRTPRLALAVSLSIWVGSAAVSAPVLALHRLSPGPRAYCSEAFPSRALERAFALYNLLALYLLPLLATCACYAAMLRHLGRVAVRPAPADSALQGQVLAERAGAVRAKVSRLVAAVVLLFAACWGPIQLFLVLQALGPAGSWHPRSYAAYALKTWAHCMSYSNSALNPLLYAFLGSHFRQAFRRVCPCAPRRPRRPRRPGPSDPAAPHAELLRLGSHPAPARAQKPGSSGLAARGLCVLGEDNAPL
In general terms: Calcium assays in cells follow changes in intracellular calcium, usually with a dye or a luminescent sensor.

Series [2] is described as follows: Stability in Ile-de-France ewe serum assessed as intact compound level at 50 uM incubated for 6 hrs by HPLC method. Type of series: ADME, cell-free, Ovis aries. Conditions: female, sheep, read-out: Stability. In a few lines: (§1)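 Ile-de-France ewe serum, stored at −20 °C and preheated 30 min at 39 °C. Peptide at 50 μM final, with L-phenylalaninol internal calibrator, incubated at 39 °C. Proteins precipitated with MeCN and spun; supernatant run on RP-HPLC (2–52% MeCN/0.1% TFA over 5 min, UV 214 nm, plus MS). Intact peak given as % of t = 0 area; five independent experiments.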

Series [3] concerns Ovis aries. In words: Increase in total plasma LH level in anoestrus Ile-de-France ewe at 5 nmol, iv by radioimmunoassay. The class given is functional, organism-based. An outline of the steps: (§2)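 Intact acyclic anoestrous Ile-de-France ewes (3–5 y, 55–70 kg), jugular catheter placed the day before. Single iv bolus of 1–15 nmol/ewe. Basal LH taken every 10 min for 30 min, then every 10 min for 2 h, every 20 min for 4 h, then hourly. Plasma LH by RIA (1051-CY-LH standard, sensitivity 0.1 ng/mL). Peak, duration and AUC derived; mean ± SEM, N = 4–6.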

In series [4] the target is Neuropeptide FF receptor 1 (Homo sapiens, UniProt Q9GZQ6). Nature of the series: Agonist activity at human NPFF1R expressed in CHO cells assessed as effect on forskolin-induced cAMP accumulation after 15 mins by luminescence based assay. The class given is functional, cell-based. In a few lines: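 CHO cells stably expressing hNPFF1R (Gαi-coupled), transfected with GloSensor; seeded 30 000 cells/well 24 h before, PBS-washed twice, loaded with GloSensor cAMP reagent 2 h. Compound added, luminescence read 15 min, then 300 nM forskolin + 0.25 mM IBMX added and read a further 120 min. Signal AUC plotted against concentration, sigmoid fit for EC50.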
Chain of Neuropeptide FF receptor 1 (Q9GZQ6 whole entry): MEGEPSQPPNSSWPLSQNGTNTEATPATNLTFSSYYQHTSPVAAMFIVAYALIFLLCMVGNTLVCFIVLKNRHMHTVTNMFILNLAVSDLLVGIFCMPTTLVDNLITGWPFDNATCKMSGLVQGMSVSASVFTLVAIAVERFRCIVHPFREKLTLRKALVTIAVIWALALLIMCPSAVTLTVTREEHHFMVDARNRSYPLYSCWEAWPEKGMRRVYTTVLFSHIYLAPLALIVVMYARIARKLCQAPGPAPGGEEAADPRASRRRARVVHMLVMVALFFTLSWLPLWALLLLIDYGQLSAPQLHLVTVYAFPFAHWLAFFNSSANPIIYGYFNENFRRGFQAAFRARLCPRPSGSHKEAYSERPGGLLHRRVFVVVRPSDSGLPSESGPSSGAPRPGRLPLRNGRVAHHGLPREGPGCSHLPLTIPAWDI

Series [5] has as its system Ovis aries. In words: Increase in duration of increase of plasma LH level in anoestrus Ile-de-France ewe at 5 nmol, iv by radioimmunoassay. Type of series: functional. An outline of the steps: as §2
The species entered for the next series is Homo sapiens. In words: Selectivity index, ratio of EC50 for human NPFF1R to EC50 for human wild-type KISS1R.
Series [6] relates to Ovis aries. In words: Increase in maximal amplitude of plasma LH level in anoestrus Ile-de-France ewe at 5 nmol, iv by radioimmunoassay (reference value: 0.6 +/- 0.5 ng/ml). The class given is functional. An outline of the steps: as §2
The nature of series [7]: Drug metabolism in Ile-de-France ewe serum treated with 50 uM Ac-Tyr-Asn-Trp-Asn-Ser-Phe-azaGly-Leu-Arg-Tyr-NH2 assessed as retention time incubated for 6 hrs by LC-MS method. Type of series: ADME, cell-free, Ovis aries. Conditions: sheep.
Series [8] deals with Ovis aries. In words: Increase in time duration of increase of plasma LH level in anoestrus Ile-de-France ewe at 1 to 15 nmol, iv by radioimmunoassay. The class given is functional, organism-based. In a few lines: as §2
Series [9] concerns Ovis aries. In words: Increase in total plasma LH level in anoestrus Ile-de-France ewe at 1 to 15 nmol, iv by radioimmunoassay. The class given is functional, organism-based. An outline of the steps:
as §2

Series [10] deals with Ovis aries. In words: Increase in maximal amplitude of plasma LH level in anoestrus Ile-de-France ewe at 5 nmol, iv by radioimmunoassay (reference value: 0.4 +/- 0.2 ng/ml). The class given is functional. In a few lines: as §2
Series [11] deals with Ovis aries. Nature of the series: Increase in maximal amplitude of plasma LH level in anoestrus Ile-de-France ewe at 1 to 15 nmol, iv by radioimmunoassay. Type of series: functional, organism-based. An outline of the steps:
as §2

Series [12] has as its target T1, KiSS-1 receptor. Nature of the series: Potency index, ratio of EC50 for KP10 to EC50 for compound for agonist activity at human wild-type KISS1R expressed in HEK293 cells assessed as induction of intracellular Ca2+ mobilization after 30 mins by Fluo4 NW Ca2+ assay. Type of series: functional, cell-based. In a few lines: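 Ratio of KP10 EC50 to analog EC50, both measured by Fluo4 NW Ca2+ mobilization in HEK293 cells stably expressing HA-tagged human KISS1R. AUC from 7 min of monitoring, concentrations 1 pM–1 μM, sigmoid fit.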

The nature of series [13]: Stability in Ile-de-France ewe serum assessed as intact compound level at 50 uM incubated for 1 hr by HPLC method. Type of series: ADME, cell-free, Ovis aries. Conditions: sheep, BLD = below limit of detection. An outline of the steps:
as §1

The nature of series [14]: Drug metabolism in Ile-de-France ewe serum assessed as cleavage at C and N-termini of azaGly bond at 50 uM incubated for 6 hrs by LC-MS method. The class given is ADME, cell-free, Ovis aries. Conditions: sheep.

The term EC50 denotes the concentration needed to bring the measured effect to its halfway point. Take Ac-YNK(Ac)NSFGLRY-NH2: the EC50 on KiSS-1 receptor [1] was 0.08 nM.
The same measure, in the same setting: the value for `CCCCCCCCCCCCCCCC(=O)NCCCC[C@H](NC(=O)[C@H](CC(N)=O)NC(=O)[C@H](Cc1ccc(O)cc1)NC(C)=O)C(=O)N[C@@H](CC(N)=O)C(=O)N[C@@H](CO)C(=O)N[C@@H](Cc1ccccc1)C(=O)NCC(=O)N[C@@H](CC(C)C)C(=O)N[C@@H](CCCNC(=N)N)C(=O)N[C@@H](Cc1ccc(O)cc1)C(N)=O` (Ac-YNK(Palmitoyl)NSFGLRY-NH2) was greater than 500 nM.
Same read-out and setting: the value for Ac-YK(Ac)WNSFGLRY-NH2 was 0.1 nM; that for Ac-YNWK(Ac)SFGLRY-NH2 was 13.9 nM.
On to `CC(=O)N[C@@H](Cc1ccc(O)cc1)C(=O)N[C@@H](CC(N)=O)C(=O)N[C@@H](Cc1c[nH]c2ccccc12)C(=O)N[C@@H](CC(N)=O)C(=O)N[C@@H](CO)C(=O)N[C@@H](Cc1ccccc1)c1cn(CC(=O)N[C@@H](CC(C)C)C(=O)N[C@@H](CCCNC(=N)N)C(=O)N[C@@H](Cc2ccc(O)cc2)C(N)=O)nn1` (Ac-YNWNS[X1]LRY-NH2), for which, on KiSS-1 receptor [1], the concentration for a half-maximal effect (EC50) was determined as 0.6 nM. Besides, in series [2], the remaining at 6 h, 50 µM came out at 61.4%.
On to Ac-YNWNSFGLRY-NH2, for which the half-maximal effective concentration (EC50) at KiSS-1 receptor [1] was 0.07 nM; in series [4], greater than 5000 nM. The remaining at 6 h, 50 µM in [2] was 2.6%. Also, the outcome in the series on Ovis aries [3] and in the series on Ovis aries [5] was Active. Also, the Ratio EC50 in the series filed under Homo sapiens was greater than 10000. The Activity in the series on Ovis aries [6] came to 3.9 ng/mL.
Take Ac-YNWNSF-OH: the Retention_time in [7] is 9.51 min.
On to `CC(=O)N[C@@H](Cc1ccc(O)cc1)C(=O)N[C@@H](CC(N)=O)C(=O)N[C@@H](Cc1c[nH]c2ccccc12)C(=O)N[C@@H](CC(N)=O)C(=O)N[C@@H](CO)C(=O)N[C@@H](Cc1ccccc1)C(=O)NCc1cn([C@@H](CC(C)C)C(=O)N[C@@H](CCCNC(=N)N)C(=O)N[C@@H](Cc2ccc(O)cc2)C(N)=O)nn1` (Ac-YNWNSF[Glyψ(1,4-Tz)Leu]RY-NH2), for which the result with Ovis aries [8], in the series on Ovis aries [9], with Ovis aries [11] and in the series on Ovis aries [3] was Active. The concentration for a half-maximal effect (EC50) on KiSS-1 receptor [1] was 0.07 nM; in series [4], greater than 5000 nM. For the same compound, the Activity in the series on Ovis aries [10] turned out to be 5.4 ng/mL. Besides, in [2], the remaining at 6 h, 50 µM worked out at 40.8%. Further, the “fold change (FC)” value with Ovis aries [5] was greater than 2. Also, the values for the Ratio EC50 in the series filed under Homo sapiens and on KiSS-1 receptor [12] were greater than 10000 and 30, respectively.
Turning to Ac-YNWNK(Ac)FGLRY-NH2, the half-maximal effective concentration (EC50) at KiSS-1 receptor [1] worked out at 7.2 nM.
The same measure, in the same setting: the value for Ac-K(Ac)NWNSFGLRY-NH2 was 0.9 nM.
For the compound `CC(C)C[C@H](N)C(=O)N[C@@H](CCCNC(=N)N)C(=O)N[C@@H](Cc1ccc(O)cc1)C(N)=O` (H-Leu-Arg-Tyr-NH2), the Retention_time in series [7] is given as 7.57 min.
Regarding `CCCCCCCCCCCCCCCC(=O)N[C@@H](CCC(=O)NCCCC[C@H](NC(=O)[C@H](CC(N)=O)NC(=O)[C@H](Cc1ccc(O)cc1)NC(C)=O)C(=O)N[C@@H](CC(N)=O)C(=O)N[C@@H](CO)C(=O)N[C@@H](Cc1ccccc1)C(=O)NCc1cn([C@@H](CC(C)C)C(=O)N[C@@H](CCCNC(=N)N)C(=O)N[C@@H](Cc2ccc(O)cc2)C(N)=O)nn1)C(=O)O` (Ac-YNK([γGlu-Palmitoyl])NSF[Glyψ(1,4-Tz)Leu]RY-NH2), the concentration giving a half-maximal response (EC50) on KiSS-1 receptor [1] amounted to 216 nM.
Take H-YNWNSFGLRY-NH2: the EC50 at KiSS-1 receptor [1] stood at 2.5 nM. Moreover, the Activity with Ovis aries [6] turned out to be 3.3 ng/mL. Moreover, in series [13], the Stability entry is given as “BLD”.
In the case of `CCCCCCCCCCCCCCCC(=O)N[C@@H](CCC(=O)NCCCC[C@H](NC(=O)[C@H](Cc1ccc(O)cc1)NC(C)=O)C(=O)N[C@@H](Cc1c[nH]c2ccccc12)C(=O)N[C@@H](CC(N)=O)C(=O)N[C@@H](CO)C(=O)N[C@@H](Cc1ccccc1)C(=O)NCC(=O)N[C@@H](CC(C)C)C(=O)N[C@@H](CCCNC(=N)N)C(=O)N[C@@H](Cc1ccc(O)cc1)C(N)=O)C(=O)O` (Ac-YK([γGlu-Palmitoyl])WNSFGLRY-NH2), the EC50 at KiSS-1 receptor [1] was found to be 2.9 nM.
Consider `CC(=O)N[C@@H](Cc1ccc(O)cc1)C(=O)N[C@@H](CC(N)=O)C(=O)N[C@@H](Cc1c[nH]c2ccccc12)C(=O)N[C@@H](CC(N)=O)C(=O)N[C@@H](CO)C(=O)N[C@@H](Cc1ccccc1)C(=O)NNC(=O)N[C@@H](CC(C)C)C(=O)N[C@@H](CCCNC(=N)N)C(=O)N[C@@H](Cc1ccc(O)cc1)C(N)=O` (Ac-YNWNSF[azaGly]LRY-NH2), for which, on KiSS-1 receptor [1], the EC50 was 0.006 nM. For the same compound, in series [2], the remaining at 6 h, 50 µM is 8.4%. Also, in [14], the Drug metabolism result is reported as “metabolite_detected”.
Turning to `CCCCCCCCCCCCCCCC(=O)N[C@@H](CCC(=O)NCCCC[C@H](NC(=O)[C@H](CC(N)=O)NC(=O)[C@H](Cc1ccc(O)cc1)NC(C)=O)C(=O)N[C@@H](CC(N)=O)C(=O)N[C@@H](CO)C(=O)N[C@@H](Cc1ccccc1)C(=O)NCC(=O)N[C@@H](CC(C)C)C(=O)N[C@@H](CCCNC(=N)N)C(=O)N[C@@H](Cc1ccc(O)cc1)C(N)=O)C(=O)O` (Ac-YNK([γGlu-Palmitoyl])NSFGLRY-NH2), the concentration for a half-maximal effect (EC50) at KiSS-1 receptor [1] amounted to 24.4 nM.
Still for that read-out and setting: the value for `CCCCCCCCCCCCCCCC(=O)NCCCC[C@H](NC(=O)[C@H](Cc1ccc(O)cc1)NC(C)=O)C(=O)N[C@@H](Cc1c[nH]c2ccccc12)C(=O)N[C@@H](CC(N)=O)C(=O)N[C@@H](CO)C(=O)N[C@@H](Cc1ccccc1)C(=O)NCC(=O)N[C@@H](CC(C)C)C(=O)N[C@@H](CCCNC(=N)N)C(=O)N[C@@H](Cc1ccc(O)cc1)C(N)=O` (Ac-YK(Palmitoyl)WNSFGLRY-NH2) was 182 nM.
Turning to `CC(=O)N[C@@H](Cc1ccc(O)cc1)C(=O)N[C@@H](CC(N)=O)C(=O)N[C@@H](Cc1c[nH]c2ccccc12)C(=O)N[C@@H](CC(N)=O)C(=O)N[C@@H](CO)C(=O)N[C@@H](Cc1ccccc1)c1cn(Cc2cn([C@@H](CC(C)C)C(=O)N[C@@H](CCCNC(=N)N)C(=O)N[C@@H](Cc3ccc(O)cc3)C(N)=O)nn2)nn1`, at KiSS-1 receptor [1], the half-maximal effective concentration (EC50) was determined as 120 nM. Besides, the remaining at 6 h, 50 µM in series [2] was determined as 50.7%.
